Active and inactive are the calls of the source. Unless noted, no cut-off for these calls is given here.
Columns and labels:
[1] = Inhibition of quorum sensing system in Pseudomonas aeruginosa PAO1 MH602 harboring lasB promoter fused with GFP-ASV assessed as reduction in GFP-ASV reporter protein expression at 266 uM measured every 30 mins relative to control
Pseudomonas aeruginosa [2] = assay: Antibacterial activity against Pseudomonas aeruginosa PAO1 assessed as inhibition of biofilm formation at 150 uM after 6 hrs by crystal violet staining assay relative to control; type: functional; conditions: for inhibition at 150 µM: PAO1, 6 h
Pseudomonas aeruginosa [3] = assay: Antibacterial activity against Pseudomonas aeruginosa PAO1 MH602 harboring lasB promoter fused with GFP-ASV assessed as growth inhibition at 88 uM measured every 30 mins by GFP-ASV reporter gene assay; type: organism-based; conditions: pseudomonas aeruginosa, in vivo, 0.5 h, 88 µM
In short: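 Cell growth of the PAO1 PlasB::gfp(ASV) reporter strain tracked as OD600 every half hour during compound incubation, alongside GFP readings. Growth is compared against the untreated control.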

[4] = Inhibition of quorum sensing system in Pseudomonas aeruginosa PAO1 MH602 harboring lasB promoter fused with GFP-ASV assessed as reduction in GFP-ASV reporter protein expression at 88 uM measured every 30 mins relative to control
In short: (§1)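 P. aeruginosa PAO1 carrying a PlasB::gfp(ASV) fusion plasmid, which makes its own AHL signals, incubated with compounds at 88.8, 29.6, 9.9, 3.3 or 1.0 μM. GFP fluorescence (RFU) read every half hour. Percent QS inhibition is the percent RFU difference between sample and untreated control, taken at the time point when control fluorescence peaks.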

[5] = Induction of nitric oxide release in PBS buffer supplemented with L-cysteine, xanthine, xanthine oxidase assessed as nitrite release at 250 to 500 uM after 24 hrs by Griess assay; type: physicochemical
In short: (§2)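 Total NO release was quantified as nitrite with Griess reagent, which detects nitrite at ≥1 μM. Because of that limit, compounds were added at 250 μM and 500 μM.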

[6] = Inhibition of quorum sensing system in Pseudomonas aeruginosa PAO1 MH602 harboring lasB promoter fused with GFP-ASV assessed as reduction in GFP-ASV reporter protein expression at 3.2 uM measured every 30 mins relative to control; in short: as §1
[7] = Inhibition of quorum sensing system in Pseudomonas aeruginosa PAO1 MH602 harboring lasB promoter fused with GFP-ASV assessed as reduction in GFP-ASV reporter protein expression at 29 uM measured every 30 mins relative to control; in short: as §1
[8] = Inhibition of quorum sensing system in Pseudomonas aeruginosa PAO1 MH602 harboring lasB promoter fused with GFP-ASV assessed as reduction in GFP-ASV reporter protein expression at 9.8 uM measured every 30 mins relative to control; in short: as §1
[9] = Inhibition of quorum sensing system in Pseudomonas aeruginosa PAO1 MH602 harboring lasB promoter fused with GFP-ASV assessed as reduction in GFP-ASV reporter protein expression measured every 30 mins; in short: as §1
Pseudomonas aeruginosa [10] = assay: Induction of nitric oxide-dependent nirS gene expression in Pseudomonas aeruginosa at 500 uM incubated for 2 hrs under dark condition by GFP reporter gene assay relative to untreated control; type: functional
Pseudomonas aeruginosa [11] = assay: Antibacterial activity against Pseudomonas aeruginosa assessed as growth inhibition at 500 uM after 2 hrs by GFP reporter gene assay; type: organism-based; conditions: in vivo
[12] = Induction of nitric oxide release in PBS buffer supplemented with L-cysteine, xanthine, xanthine oxidase assessed as nitrite release at 500 uM after 1 hr by Griess assay; type: physicochemical; in short: as §2

CCCC(OC(=O)CO/N=[N+](\[O-])N1CCN(C(=O)OCC)CC1)C1=CC(=C(Br)Br)OC1=O (stereo not given)
inhibition [1]: 65.9%
inhibition (Pseudomonas aeruginosa [2]): inactive
Activity (Pseudomonas aeruginosa [3]): Non-toxic
inhibition [4]: 41.5%
Activity [5]: Not Active
inhibition [6]: inactive
inhibition [7]: 22.8%
inhibition [8]: 4%
inhibition [9]: Dose-dependent effect

CCCCCCCCCCCC(O[N+](=O)[O-])C1=CC(=C(Br)Br)OC1=O (stereo not given)
inhibition [1]: 67.3%
inhibition at 150 µM (Pseudomonas aeruginosa [2]): 73%
Activity (Pseudomonas aeruginosa [3]): Non-toxic
Activity (Pseudomonas aeruginosa [10]): inactive
inhibition [4]: 29%
inhibition [6]: inactive
inhibition [7]: inactive
inhibition [8]: inactive
inhibition [9]: Dose-dependent effect
Activity (Pseudomonas aeruginosa [11]): Non-toxic
Activity [12]: 17.9 µM

CCCCCCCCCCCC(OC(=O)CC(=O)N1CCN(/[N+]([O-])=N/OC)CC1)C1=CC(=C(Br)Br)OC1=O (stereo not given)
inhibition [1]: 40.9%
inhibition (Pseudomonas aeruginosa [2]): inactive
Activity (Pseudomonas aeruginosa [3]): Non-toxic
inhibition [4]: inactive
Activity [5]: Not Active
inhibition [6]: inactive
inhibition [7]: inactive
inhibition [8]: inactive
inhibition [9]: Dose-dependent effect

CCCC(OC(=O)CO[N+](=O)[O-])C1=CC(=C(Br)Br)OC1=O (stereo not given)
inhibition [1]: 88%
inhibition at 150 µM (Pseudomonas aeruginosa [2]): 61%
Activity (Pseudomonas aeruginosa [3]): Non-toxic
fold change (FC) (Pseudomonas aeruginosa [10]): 2.5
inhibition [4]: 72.9%
inhibition [6]: inactive
inhibition [7]: 49.6%
inhibition [8]: 23.2%
inhibition [9]: Dose-dependent effect
Activity (Pseudomonas aeruginosa [11]): Non-toxic
Activity [12]: 29 µM

— ChEMBL document CHEMBL3102710, “Design, synthesis, and evaluation of fimbrolide-nitric oxide donor hybrids as antimicrobial agents” (J Med Chem, 2013)
